Data published in article PMC4765323 (Current topics in medicinal chemistry, 2009).

T1: M1 mAChR (M1/CHO cells) (Rattus norvegicus, UniProt P08482)
T1 sequence (P08482 1-460): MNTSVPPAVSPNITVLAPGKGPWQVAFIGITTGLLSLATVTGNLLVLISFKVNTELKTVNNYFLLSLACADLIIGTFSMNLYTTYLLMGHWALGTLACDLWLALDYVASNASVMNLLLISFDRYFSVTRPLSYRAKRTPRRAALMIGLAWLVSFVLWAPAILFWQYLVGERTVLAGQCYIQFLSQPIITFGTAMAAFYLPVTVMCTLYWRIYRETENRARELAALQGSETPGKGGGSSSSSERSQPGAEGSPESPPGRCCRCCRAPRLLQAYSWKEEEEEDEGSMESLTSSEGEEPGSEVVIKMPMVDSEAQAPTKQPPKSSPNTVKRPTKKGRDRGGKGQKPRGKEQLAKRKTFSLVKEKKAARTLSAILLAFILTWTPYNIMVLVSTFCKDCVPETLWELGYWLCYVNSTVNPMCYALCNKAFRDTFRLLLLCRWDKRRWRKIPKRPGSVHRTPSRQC

T2: Y381A mutant M1 mAChR (Homo sapiens, UniProt P11229, Y381A)
T2 sequence (P11229 1-460 Y381A): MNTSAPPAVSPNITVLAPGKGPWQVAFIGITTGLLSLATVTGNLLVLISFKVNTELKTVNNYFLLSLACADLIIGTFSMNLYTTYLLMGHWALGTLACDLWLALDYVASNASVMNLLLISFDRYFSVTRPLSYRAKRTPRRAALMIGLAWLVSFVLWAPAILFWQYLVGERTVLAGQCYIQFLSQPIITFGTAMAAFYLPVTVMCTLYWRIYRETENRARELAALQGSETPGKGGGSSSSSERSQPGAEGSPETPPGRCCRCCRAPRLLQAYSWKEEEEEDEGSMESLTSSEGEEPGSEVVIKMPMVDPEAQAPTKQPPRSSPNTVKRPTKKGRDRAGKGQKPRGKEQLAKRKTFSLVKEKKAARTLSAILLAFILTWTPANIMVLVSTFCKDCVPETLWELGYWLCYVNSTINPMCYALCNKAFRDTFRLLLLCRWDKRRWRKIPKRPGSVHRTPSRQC

T3: M1 mAChR (Homo sapiens, UniProt P11229)
T3 sequence (P11229 1-460): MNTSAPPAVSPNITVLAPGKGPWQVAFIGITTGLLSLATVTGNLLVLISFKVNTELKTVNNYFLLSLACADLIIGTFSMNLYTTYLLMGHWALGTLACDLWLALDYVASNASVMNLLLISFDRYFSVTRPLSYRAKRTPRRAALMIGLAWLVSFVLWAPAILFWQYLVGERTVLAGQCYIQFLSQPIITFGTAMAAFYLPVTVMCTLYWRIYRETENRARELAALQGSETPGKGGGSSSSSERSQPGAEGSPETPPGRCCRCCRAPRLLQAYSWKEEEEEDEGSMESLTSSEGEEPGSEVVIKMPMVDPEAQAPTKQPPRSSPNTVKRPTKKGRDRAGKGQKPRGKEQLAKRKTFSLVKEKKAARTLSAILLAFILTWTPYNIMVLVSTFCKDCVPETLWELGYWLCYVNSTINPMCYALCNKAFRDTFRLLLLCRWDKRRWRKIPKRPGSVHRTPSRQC


Columns and labels:
[1] = test system: M2-M5 mAChR; experiment: functional mAChR selectivity, M2-M5 reported together; format: cell-based, rat
[2] = plasma:brain study; format: in vivo, Sprauge Dawley rat; conditions: male rats, 10 mg/kg i.p.
[3] = test system: NMDAR currents in hippocampal CA1 pyramidal cells; format: cell-based
[4] = molecular target: T1, M1 mAChR (M1/CHO cells); experiment: functional cell-based calcium-mobilization assay, M1/CHO cell line; conditions: read-out: M1 IC50
In short: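 Real-time calcium mobilisation in CHO cells expressing M1, with a Z' averaging 0.7. Primary hits from a single-pass library screen were retested in duplicate and counter-screened on mGluR4/CHO cells. IC50 values came from 10-point concentration-response curves run in triplicate, tested in parallel on M4/CHO cells.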

[5] = molecular target: T2, Y381A mutant M1 mAChR; experiment: mutagenesis experiment, Y381A mutant M1; format: cell-based; conditions: wherein ACh loses affinity
[6] = test system: pilocarpine-induced seizures; experiment: pilocarpine-induced seizures in vivo; design: species or system mice; conditions: pilocarpine 280 mg/kg
[7] = molecular target: T3, M1 mAChR; experiment: phosphoinositide; format: cell-based; conditions: PI hydrolysis, ACh concentration-response curve
In short: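 Phosphoinositide hydrolysis was driven by an ACh concentration-response curve, run with and without several test compound concentrations. Rightward shifts of the ACh curve were fitted by Schild analysis to give a Kd and a slope.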

[8] = test system: M1 receptor versus M2-M5; conditions: reported for known antagonists, no reference given; cited from earlier work

Row | Molecule | functional selectivity for M1 versus M2-M5 ([1]; functional) [fold] | IC50 ([1]; read-out: M2-M5 IC50, functional, one bound for all of M2-M5) [nM] | inhibition of M2-M5 ([1]; up to 150 μM in some experiments, concentrations solubility limited) | BrainAUC/PlasmaAUC [2] | block of CCh-potentiated NMDA-evoked current ([3]; 10 μM CCh, 5 μM compound) | effect of compound alone on NMDA-evoked current ([3]; compound alone, no CCh) | IC50 [4] [nM] | antagonism of M1 mAChR responses in Y381A mutant [5] | seizure count ([6]; compound 10 mg/kg i.p.) | animals that died ([6]; compound 10 mg/kg i.p. after 40 minutes, 2/8 at 24 hours) [%] | Schild slope [7] | M1 selectivity versus M2-M5 [8]
1 | O=C(CCNS(=O)(=O)c1cccc2nsnc12)N1CCN(c2ccncc2)CC1 [VU0255035] | > 75 | > 10000 | little inhibition | 0.48 | completely blocked | no effect | 130 | right shifted | statistically significant effect reducing seizure count | 25 | 0.90 ± 0.08 | 
2 | MT7 (protein, UniProt Q8QGR0 22-86, looked up) Muscarinic toxin 7: LTCVKSNSIWFPTSEDCPDGQNLCFKRWQYISPRMYDFTRGCAATCPKAEYRDVINCCGTDKCNK |  |  |  |  |  |  |  |  |  |  |  | > 1,000 fold
